The values below come from ChEMBL document CHEMBL4033653, “Effect of 1,2,3-triazole salts, non-classical bioisosteres of miltefosine, on Leishmania amazonensis” (Bioorg Med Chem, 2017).

The subject of data set [1] is Leishmania amazonensis. Briefly: Antileishmanial activity against Leishmania amazonensis IFLA/BR/1967/PH8 promastigotes after 72 hrs by MTT assay. Type of data set: functional.
For data set [2], the system named is Leishmania amazonensis. The experiment in a line: Antileishmanial activity against Leishmania amazonensis WHOM/BR/75/Josefa promastigotes transfected with green fluorescent protein after 72 hrs by MTT assay. Type of data set: functional.
In data set [3] the test system is Leishmania amazonensis. Briefly: Antileishmanial activity against Leishmania amazonensis IFLA/BR/1967/PH8 promastigotes transfected with red fluorescent protein after 72 hrs by MTT assay. It counts as functional. To be noted: IFLA/BR/1967/PH8, 72 h.
Data set [4] relates to Leishmania amazonensis. The experiment in a line: Antileishmanial activity against Leishmania amazonensis IFLA/BR/1967/PH8 amastigotes infected in murine macrophages after 72 hrs by fluorometric analysis. Type of data set: functional. To be noted: IFLA/BR/1967/PH8, 72 h.
Data set [5] concerns Leishmania amazonensis. Briefly: Antileishmanial activity against Leishmania amazonensis WHOM/BR/75/Josefa amastigotes transfected with green fluorescent protein infected in murine macrophages after 72 hrs by fluorometric analysis. Type of data set: functional. The method in brief:
(§1)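 Infected murine macrophages treated 0.78-100.0 µM for 72 h; fluorescence read at 540/600 nm for RFP parasites (PH8) and 485/528 nm for GFP parasites (Josefa strain); IC50 from three independent experiments in duplicate.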

In data set [6] the test system is Leishmania amazonensis. The experiment in a line: Antileishmanial activity against Leishmania amazonensis IFLA/BR/1967/PH8 amastigotes transfected with red fluorescent protein infected in murine macrophages after 72 hrs by fluorometric analysis. Type of data set: functional. To be noted: IFLA/BR/1967/PH8, 72 h. The essentials:
as §1

Data set [7] can be described thus: (§2) Cytotoxicity against mouse peritoneal macrophages after 72 hrs by MTT assay. Type of data set: cell-based, Peritoneal macrophage. To be noted: peritoneal macrophages.
Data set [8] in a line: Selectivity index, ratio of CC50 for mouse peritoneal macrophages to IC50 for Leishmania amazonensis IFLA/BR/1967/PH8 amastigotes. The essentials: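 SI = CC50 for mouse peritoneal macrophages / amastigote IC50. […] IC50: WT-infected macrophages treated with 0.78–100.0 µM in sterile water; burden scored by counting amastigotes and infected/uninfected cells in at least 200 macrophages. Three experiments in duplicate.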

Data set [9] is described as follows: Selectivity index, ratio of CC50 for mouse peritoneal macrophages to IC50 for Leishmania amazonensis WHOM/BR/75/Josefa amastigotes transfected with green fluorescent protein. The essentials: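 SI = CC50 for mouse peritoneal macrophages / GFP amastigote IC50. […] IC50: macrophages infected with GFP-expressing Josefa-strain parasites, treated with 0.78–100.0 µM for 72 h; fluorescence read at 485 nm excitation/528 nm emission. Three experiments in duplicate.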

The nature of data set [10]: Selectivity index, ratio of CC50 for mouse peritoneal macrophages to IC50 for Leishmania amazonensis IFLA/BR/1967/PH8 amastigotes transfected with red fluorescent protein. The method in brief:
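SI = CC50 for mouse peritoneal macrophages / RFP amastigote IC50. […] IC50: macrophages infected with RFP-expressing PH8 parasites, treated with 0.78–100.0 µM for 72 h; fluorescence read at 540 nm excitation/600 nm emission. Three experiments in duplicate.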

Data set [11] concerns Leishmania amazonensis. The experiment in a line: Induction of ROS accumulation in Leishmania amazonensis IFLA/BR/1967/PH8 promastigotes at 22 uM after 72 hrs by H2DCFDA staining-based fluorometric analysis relative to control. It counts as functional. The essentials:
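WT exponential-phase promastigotes treated at 25 °C; adjusted to 2x10^7 cells in PBS, loaded with H2DCFDA 30 min dark at room temperature; fluorescence 485/528 nm versus untreated; three independent experiments.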

In data set [12] the test system is Leishmania amazonensis. Briefly: Induction of apoptosis in Leishmania amazonensis IFLA/BR/1967/PH8 promastigotes assessed as early apoptotic population at 44 uM after 24 hrs by Annexin V-FITC/PI staining based flow cytometric analysis (reference value: 5.29%). It counts as functional. The method in brief:
(§3)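 Exponential-phase WT promastigotes (1x10^7 cells/mL) cultured 24 h at 25 °C; stained annexin V-FITC plus PI, flow cytometry with 10,000 events gated on parasites; quadrant percentages; three independent experiments.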

The test system of data set [13] is Leishmania amazonensis. The experiment in a line: Induction of apoptosis in Leishmania amazonensis IFLA/BR/1967/PH8 promastigotes assessed as late apoptotic population at 44 uM after 24 hrs by Annexin V-FITC/PI staining based flow cytometric analysis (reference value: 2.62%). Type of data set: functional. The method in brief: as §3
The subject of data set [14] is Leishmania amazonensis. The experiment in a line: Induction of apoptosis in Leishmania amazonensis IFLA/BR/1967/PH8 promastigotes assessed as necrotic population at 44 uM after 24 hrs by Annexin V-FITC/PI staining based flow cytometric analysis (reference value: 0.03%). Type of data set: functional. The essentials: as §3
Data set [15] has as its system Leishmania amazonensis. Briefly: Induction of DNA damage in Leishmania amazonensis IFLA/BR/1967/PH8 promastigotes at 22 uM after 24 hrs by TUNEL assay. Type of data set: functional. The essentials:
(§4)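 Exponential-phase WT promastigotes (1x10^7 cells/mL) cultured 24 h at 25 °C; DNA fragmentation detected by TUNEL with DAPI counterstain, fluorescence microscopy at 100X.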

Data set [16] relates to Leishmania amazonensis. Briefly: Antileishmanial activity against Leishmania amazonensis IFLA/BR/1967/PH8 promastigotes at 2.5 to 20 uM incubated for 72 hrs followed by compound washout measured after 72 hrs by Neubauer chamber method. It counts as functional. The essentials:
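WT promastigotes exposed 72 h at 25 °C and counted; centrifuged, washed twice in PBS, adjusted to 10x10^6 cells/mL in drug-free Warren's medium + 10% serum; after 72 h at 25 °C viable cells counted in Neubauer chamber; three independent experiments in duplicate.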

The subject of data set [17] is Leishmania amazonensis. Briefly: Induction of lipid inclusions in Leishmania amazonensis IFLA/BR/1967/PH8 promastigotes at 5 uM after 24 hrs by Nile Red satining-based spectrofluorometric analysis. It counts as functional. The method in brief: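 WT exponential-phase promastigotes (1x10^7 cells/mL) cultured 24 h at 25 °C, stained with Nile Red, fluorescence read spectrofluorometrically versus untreated; three experiments in triplicate.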

Data set [18] concerns Leishmania amazonensis. The experiment in a line: Induction of lipid inclusions in Leishmania amazonensis IFLA/BR/1967/PH8 promastigotes at 2.5 uM after 24 hrs by Nile Red satining-based spectrofluorometric analysis. Type of data set: functional. The essentials: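 WT (PH8) promastigotes at 1x10^7 cells/mL in exponential phase, cultured 24 h at 25 °C with or without 2.5–20.0 µM. Parasites incubated with Nile Red, then fluorescence measured spectrofluorometrically. Reported as arbitrary fluorescence units versus untreated parasites, mean of three experiments run in triplicate.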

For data set [19], the system named is Leishmania amazonensis. The experiment in a line: Induction of plasma membrane permeability in Leishmania amazonensis IFLA/BR/1967/PH8 promastigotes form assessed as increase in fluorescence intensity at 20 uM after 24 hrs by PI staining-based spectrofluorometric analysis. It counts as functional. The method in brief:
(§5)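 Exponential WT promastigotes (1x10^7 cells/mL) treated 24 h at 25 °C; washed, PI 1.0 µg/mL 15 min dark at room temperature; fluorescence 540/600 nm as % increase over untreated; heat-killed cells (65 °C, 10 min) as positive control; three independent experiments.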

For data set [20], the system named is Leishmania amazonensis. The experiment in a line: Induction of plasma membrane permeability in Leishmania amazonensis IFLA/BR/1967/PH8 promastigotes form assessed as increase in fluorescence intensity at 2.5 to 10 uM after 24 hrs by PI staining-based spectrofluorometric analysis. It counts as functional. The essentials:
as §5

The test system of data set [21] is Leishmania amazonensis. The experiment in a line: Induction of morphological changes in Leishmania amazonensis IFLA/BR/1967/PH8 promastigotes assessed as altered parasite shape at 2.5 to 20 uM after 24 hrs by Giemsa staining-based microscopic analysis. Type of data set: functional. The method in brief:
(§6)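 Exponential-phase promastigotes (1x10^7 cells/mL) treated 24 h at 25 °C; harvested, resuspended in PBS, smeared, ethanol-fixed, Giemsa-stained and examined by light microscopy.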

Data set [22] deals with Leishmania amazonensis. Briefly: Induction of morphological changes in Leishmania amazonensis IFLA/BR/1967/PH8 promastigotes assessed as parasite size reduction at 2.5 to 20 uM after 24 hrs by Giemsa staining-based microscopic analysis. It counts as functional. The essentials:
as §6

Data set [23] concerns Leishmania amazonensis. The experiment in a line: Induction of morphological changes in Leishmania amazonensis IFLA/BR/1967/PH8 promastigotes assessed as rounded cell body at 2.5 to 20 uM after 24 hrs by Giemsa staining-based microscopic analysis. It counts as functional. The method in brief:
as §6

The test system of data set [24] is Leishmania amazonensis. The experiment in a line: Induction of DNA damage in Leishmania amazonensis IFLA/BR/1967/PH8 promastigotes at 5 to 10 uM after 24 hrs by TUNEL assay. Type of data set: functional. The method in brief: as §4
Data set [25] has as its system Leishmania amazonensis. Briefly: Induction of autophagy in Leishmania amazonensis IFLA/BR/1967/PH8 promastigotes at 2.5 to 10 uM after 24 hrs by MDC staining-based fluorometric analysis. It counts as functional. The method in brief: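 Exponential WT promastigotes (1x10^7 cells/mL) treated 24 h at 25 °C; washed, adjusted to 10x10^6 cells/mL, 100 µM monodansylcadaverine 1 h dark at 25 °C; fluorescence 335/460 nm versus untreated; three independent experiments.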

The subject of another data set is Peritoneal macrophage. The data set is described as §2. It counts as cell-based. To be noted: peritoneal macrophage, 72 h.
Setting [26] is: Leishmania amazonensis, IFLA/BR/1967/PH8, 72 h.

Calls of active or inactive are those of the source. No cut-off for these calls is given here.

Compound `CCCCCCCCCCn1cc(CO)[n+](C)n1` [listing 1 of 2 here] displayed an IC50 with Leishmania amazonensis [1] of 14.3 µM.

As for `CCCCn1cc(CO)[n+](C)n1`, in the data set with Leishmania amazonensis [1] (setting [26]), the IC50 is greater than 100 µM.

Compound `CCCCn1cc(CO)[n+](CCC)n1` gave an IC50 in the data set with Leishmania amazonensis [1] (setting [26]) greater than 100 µM.

With `CCCCCCCCCCCCCCCCOP(=O)([O-])OCC[N+](C)(C)C` [MILTEFOSINE], the concentration for half-maximal inhibition (IC50) in the data set with Leishmania amazonensis [1] (setting [26]) is 22 µM; with Leishmania amazonensis [2] it was 13.2 µM; with Leishmania amazonensis [3], 18.9 µM; in the data set on Leishmania amazonensis [4] it was 4.2 µM; in the data set with Leishmania amazonensis [5] it was 6.6 µM; in the data set on Leishmania amazonensis [6], 12.7 µM. In addition, half-maximal cytotoxicity in [7] (CC50 at 72 h) was put at 144 µM. For the same compound, the results for the “Ratio CC50/IC50” value in [8], in data set [9] and in data set [10] were 34.2, 21.7 and 11.3, respectively. The Activity is on record as 66.7% with Leishmania amazonensis [11], 53.22% in the data set on Leishmania amazonensis [12], 12.23% in the data set on Leishmania amazonensis [13] and 7.15% with Leishmania amazonensis [14]. Further, the result in the data set with Leishmania amazonensis [15] was Active.

As to `CCCCCCCCCCn1cc(CO)[n+](C)n1` [listing 2 of 2 here], the outcome in the data set with Leishmania amazonensis [16], in the data set on Leishmania amazonensis [19], in the data set on Leishmania amazonensis [21], in the data set with Leishmania amazonensis [22], in the data set on Leishmania amazonensis [23] and in the data set with Leishmania amazonensis [24] was Active. Moreover, the outcome with Leishmania amazonensis [17], with Leishmania amazonensis [18], in the data set on Leishmania amazonensis [20] and in the data set on Leishmania amazonensis [25] was inactive.

Turning to `CCCCCCCCCCn1cc(CO)[n+](CCC)n1` [listing 1 of 2 here], in the data set with Leishmania amazonensis [1] (setting [26]), the half-inhibitory concentration (IC50) came out at 0.73 µM. The compound also gave a CC50 in the data set with Peritoneal macrophage of 4.6 µM.

Compound `CCCCCCCCCCn1cc(CO)[n+](CCC)n1` [listing 2 of 2 here] registered an IC50 with Leishmania amazonensis [1] of 0.7 µM. In the data set on Peritoneal macrophage, the 50% cytotoxic concentration (CC50) came to 3.9 µM.

`CCCCCCn1cc(CO)[n+](CCC)n1` had an IC50 in the data set with Leishmania amazonensis [1] (setting [26]) greater than 100 µM.

For `CCCCCCn1cc(CO)[n+](C)n1`, the IC50 with Leishmania amazonensis [1] (setting [26]) was greater than 100 µM.
